Screens: PubChem BioAssay, several laboratories
UBC9 SUMO inh = blocks human SUMOylation mediated by UBC9; P63279; HTRF SUMOylation assay, SAE1/SAE2 + UBC9, in vitro; inhibition, % at 35 µM; 290,000 tested, 0.36% active; in the data active = inhibition above about 50%, passing the limit was not always enough
Apaf-1 inh = inhibitors of human Apaf-1 apoptosome | inhibition, % at 20 µM | AID 489030 | 330,000 tested, 0.71% active | O14727 | reconstituted apoptosome caspase-3 activity, DEVD-Rh110 fluorescence; active = inhibition of at least 40% at 20 µM;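 note: plate controls were DMSO wells for no effect and DEVD-CHO caspase inhibitor wells for full effect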
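Assay system: Apoptosome proteins | Medium: pH 7.5 Hepes buffer with CHAPS, BSA, DTT | Also added: Cytochrome c and DEVD-Rh110 substrate | Times: 30 min plus 50 min, RT | Detection: Rhodamine 110 fluorescence at Ex 480/Em 540 nm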
Rin1 Abl inh = inhibitors of human Rin1-Abl protein interaction; TR-FRET Rin1/Abl binding, biochemical; inhibition, % at 7.35 µM; 360,000 tested, 0.4% active; AID 588664; in the data active = inhibition above about 5%, passing the limit was not always enough
PAD4 inh = PAD4 (human) enzyme inhibition; 330,000 tested, 0.41% active; AID 485272; recombinant PAD4, RCA probe fluorescence polarization; Q9UM07; inhibition, % at 6.36 µM;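 active = percent inhibition above a cutoff equal to the mean of all tested compounds plus 3 SD, cut at about 15% in these data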;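 note: 0% = PAD4 with RCA probe and DMSO and 100% = probe without PAD4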
UBC13 polyUb = human UBC13 polyubiquitination inhibition; P61088; UBC13 polyubiquitin chain formation, TR-FRET; inhibition, % at 20 µM; 330,000 tested, 0.47% active; in the data active = inhibition above about 45%, passing the limit was not always enough
GSTO1 counter = counter-screen for RBBP9 inhibitors: inhibitors of human GSTO1; AID 1974; P78417; inhibition, % at 5.96 µM; recombinant GSTO1, activity-based probe fluorescence polarization; 300,000 tested, 1.1% active;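 active = inhibition above the campaign mean inhibition plus 3 SD, cut at about 35% in these data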;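 note: 0% = GSTO1-1 with DMSO and 100% = wells lacking GSTO1-1 enzyme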
Casp3 UBC13 ctr = inhibits human caspase-3 in UBC13 counter-screen | shares compounds with UBC13 polyUb | Recombinant caspase-3, Caspase-Glo 3/7 luminescence, 60 min | inhibition, % at 20 µM | 1,400 tested, 4% active | AID 488856;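 active = mean inhibition across replicates above about 26%, limit read from the data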;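 note: plate controls were DMSO with caspase-3 for no effect and DMSO wells lacking enzyme for full effect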
UBC13 conf = human UBC13 polyubiquitin inhibition, confirmed; AID 488859; 1,400 tested, 68% active; UBC13 polyubiquitination, TR-FRET, biochemical; shares compounds with UBC13 polyUb; inhibition, % at 10 µM; in the data active = inhibition above about 45%
The depositor's hits bear a star; ? = inconclusive; · = not tested or not shown. Most compounds without a hit are left out; they make up all but 2.2% or so of the library.

SMILES | UBC9 SUMO inh | Apaf-1 inh | Rin1 Abl inh | PAD4 inh | UBC13 polyUb | GSTO1 counter | Casp3 UBC13 ctr | UBC13 conf
CCOC(=O)c1c(C)nc2c(c1-c1ccccc1)C(=O)c1ccccc1-2 | -15 | 27 | 1 | -5 | -4 | -1 | · | ·
CCCN(CCC)Cc1cc(=O)oc2cc(C)c(Cl)cc12 | · | · | 4 | · | · | · | · | ·
Cn1nc(N)c2c(-c3ccccc3)c(C#N)c(N)nc21 | 4 | -5 | -3 | -1 | 59* | 2 | 1 | 59*
COc1ccc(CCNC(=O)CCn2c(=O)c3cccn3c3cccnc32)cc1OC | 1 | 1 | -1 | -2 | 6 | -1 | · | ·
Cc1ccccc1NC(=O)c1c(C)[nH]c(=S)c(C#N)c1-c1ccc(Cl)cc1 | 6 | -8 | -4 | -8 | 50* | -13 | -4 | ?
Cc1ccc(C)c(NC(=S)N2CCC(C(=O)c3ccc(F)cc3)CC2)c1 | · | · | -3 | · | · | · | · | ·
Cc1ccc(C(=O)COC(=O)[C@@H](NC(=O)c2ccco2)C(C)C)s1 | · | -2 | 4 | 2 | 15 | · | · | ·
O=C(CCCn1c(=O)c2ccccc2n(Cc2cccc(F)c2)c1=O)NC1CCN(Cc2ccccc2)CC1 | -13 | -16 | · | -1 | 100* | 6 | 4 | 112*
COc1ccc(-n2c(C)cc(/C=C3\SC(=S)NC3=O)c2C)cc1 | 31 | 10 | 2 | -7 | -53 | 11 | · | ·
CCCCCc1cc(=O)oc2c(C(CCN3CCCCC3)c3ccc(OC)cc3)c(OC)cc(OC)c12 (configuration not stated) | 5 | 38 | 2 | -3 | 84* | -3 | -1 | 63*
O=C1c2cccc3cccc(c23)N1Cc1ccc(F)cc1 | 24 | -4 | 3 | -1 | 83* | 1 | 3 | 96*
CCOC(=O)c1c(C)n(-c2ccc(C)cc2)c2ccc(OCC(O)CNCC3CCCO3)cc12 (configuration not stated) | 4 | 21 | 1 | -2 | 56* | 5 | 0 | 77*
C#CCOCCOCCOCCNc1nc(N2CCN(C(=O)[C@H]([C@@H](C)CC)n3cc(CCCN=C(N)N)nn3)CC2)nc(N2CCN(C(=O)[C@H](CCCCN)n3cc(CCCC)nn3)CC2)n1 | 8 | 22 | 8 | -7 | 71* | 6 | 0 | 47*
Cc1ccc(NC(=O)/C(=C\c2ccc([N+](=O)[O-])cc2)NC(=O)c2ccccc2)cc1 | 21 | 12 | 2 | -4 | -14 | -6 | · | ·
COc1ccccc1NCCC(=O)O | -30 | -34 | -3 | 1 | 9 | 0 | · | ·
CN(C(=S)Nc1ccccc1)c1ccccc1 | -1 | 2 | 4 | 1 | -4 | 8 | · | ·
CCOC(=O)c1[nH]c(=O)[nH]c1CSc1nc(C)cc(C)n1 | -15 | 2 | 4 | -1 | -3 | 11 | · | ·
COCCNC(=O)C1CCCN(C(=O)c2nc(C)oc2C)CC1 (configuration not stated) | · | · | -4 | · | · | · | · | ·
NCCCC[C@@H]1NC(=O)c2cc([N+](=O)[O-])cc(F)c2NCCCC[C@@H](C(N)=O)NC(=O)CNC1=O | 8 | 4 | 3 | -1 | 85* | 4 | -4 | 77*
COc1ccc(S(=O)(=O)Nc2ccc(Cl)cn2)cc1 | 4 | -11 | 0 | 0 | -1 | 6 | · | ·
CCC(C)N(C(=O)COc1ccccc1C#N)C1CCS(=O)(=O)C1 (configuration not stated) | · | -7 | 0 | 2 | -3 | 3 | · | ·
COC(=O)c1ccc(Cn2c(O)c(N=NC(N)=S)c3ccccc32)o1 | 11 | -2 | -6 | -2 | 69* | 21 | 2 | 81*
CCOC(=O)N1CCN(C(=O)c2ccc3c(c2)N(Cc2ccc(F)cc2)CCS3)CC1 | 27 | 23 | -3 | 2 | 48* | 4 | 0 | 33
CCCOc1ccc(F)cc1-c1cc(C(=O)Nc2ccc(C)c(NS(C)(=O)=O)c2)[nH]n1 | · | · | 0 | · | · | · | · | ·
O=c1[nH]c(=S)[nH]c2nc(-c3ccccc3)cnc12 | · | 5 | -2 | 8 | -3 | -9 | · | ·
